Screens (PubChem)
Sampled rows, rich in hits. Any-hit rate of the full collection: about 1.6%.
MsrA inhibitor: bovine MsrA enzyme inhibitors, primary screen, biochemical, absorbance, HTS. Methionine sulfoxide reductase A (Bos taurus). purified bovine MsrA, absorbance read-out. inhibition, % at 15.5 µM. 0.75% of 360,000 active. AID 651718, 2012;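 note: 0% = vehicle wells with enzyme and 100% = reference inhibitor wells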
SKN-1 inh: suppressors of acrylamide-induced Pgst-4::GFP reporter in worms, primary screen, SKN-1 inhibitor project, whole organism, uHTS, GFP/RFP fluorescence ratio, strain VP596; AID 624304, 2012; 0.49% of 360,000 active; C. elegans VP596 Pgst-4::GFP/RFP ratio, 24 h; inhibition, % at 21.8 µM;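 active = interference check ratio from 0.5 to 1.5 plus GFP to RFP signal ratio inhibition reaching or exceeding a fixed threshold, cut at about 30% in these data, passing the limit was not always enough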
pCIP destab: p/CIP-EGFP fusion destabilizers, primary screen, fluorescence, F442A cells; 0.01% of 290,000 active; Q05BA5; AID 1984, 2009; decrease of EGFP signal, % at 10 µM; 16 h;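 active = EGFP signal decrease of at least 30% at 10 µM or well 3 SD below plate mean, unless failing retest; inactive = the rest, including hits failing retest or dose response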
MsrA act: bovine MsrA enzyme activators, primary screen, biochemical, absorbance, HTS. Methionine sulfoxide reductase A (Bos taurus). purified bovine MsrA, absorbance read-out. activation, % at 10.6 µM. 0.3% of 360,000 active. AID 602163, 2012; in the data active = activation above about 7.5%;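 note: 0% = vehicle and 100% = reference activator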
MT1-MMP act inh: blockers of MT1-MMP proenzyme processing, primary screen, HT1080 RFP-PRO-GFP cells, GFP/RFP fluorescence; Matrix metalloproteinase-14 (Homo sapiens), P50281; GFP/RFP ratio fluorescence, overnight; percent of plate control window, DMSO zero; GFP/RFP ratio change, % at 20 µM; 0.061% of 360,000 active; AID 651647, 2012;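 active = GFP/RFP ratio change of at least 30% with cell ATP level not reduced by more than half and red fluorescence within 50% of control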
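Compound: 20 µM single dose, 1% DMSO / System: HT1080 RFP-PRO-GFP cells / Controls: DMSO and RFP-L50D-GFP cell wells / Read-out basis: GFP/RFP fluorescence ratio / Schedule: overnight compound exposure at 37 °C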
MsrA inh confirm: bovine MsrA inhibitors, retest, confirmation, biochemical, absorbance, HTS. shares compounds with MsrA inhibitor. purified bovine MsrA, absorbance read-out. inhibition, % at 15.5 µM. 41% of 2,300 active. AID 651822, 2012;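 note: coupled to thioredoxin reductase with NADPH and selenocystamine and DMSO as substrate; 0% = vehicle only and 100% = full effect of reference inhibitor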
* marks the source's active call; other numbers are inactive results; . = not tested or not shown. Cut-off read from the data, not from the text of the source, unless noted: active = inhibition above about 4.5%; inactive = the rest.

SMILES | MsrA inhibitor | SKN-1 inh | pCIP destab | MsrA act | MT1-MMP act inh | MsrA inh confirm
O=C(Nc1nc2cc3c(cc2s1)OCCO3)c1ccco1 | 4.7* | 17 | -7 | -11 | 0 | 4.7*
CC1(C)S/C(=N/N=C/c2ccco2)NC1=O | 5.9* | -3 | 0 | -14 | 8 | 5.5*
O=C(O)CN1C(=O)NC2(CCc3ccccc32)C1=O (stereo not drawn) | 0 | 1 | 10 | -3 | -1 | .
O=C(Nc1cccc(C(=O)O)c1)/C(=C\c1ccc2c(c1)OCO2)NC(=O)c1ccco1 | 3 | -1 | -15 | -6 | 1 | .
Cc1ccc(C(C)C)cc1NC(=O)Nc1ccc([N+](=O)[O-])cc1 | -1 | 20 | -19 | 0 | -16 | .
O=C(NCc1cccnc1)c1ccc(=O)oc1 | 8.3* | -10 | -7 | -6 | -1 | 8.4*
C/C(=N\Nc1ccc(S(N)(=O)=O)cc1[N+](=O)[O-])c1ccc2c(c1)OCO2 | 21* | -4 | 3 | -3 | 6 | 15*
Cc1ccsc1/C=N/NC(=O)c1ccc(Cn2cc(Br)cn2)o1 | 4.7* | -7 | 3 | -2 | 0 | 4
O=C(O)CCCC(=O)Nc1ccc(N=Nc2ccccc2)cc1 | 6.6* | 3 | -2 | 0 | -2 | 3
COc1ccc(/C=C2\N=C(c3ccc(C)cc3)OC2=O)cc1 | -1 | -6 | -8 | 0 | -2 | .
c1ccc(-c2nc(NCc3cccnc3)c3ccccc3n2)cc1 | . | 22 | -9 | -5 | -3 | .
COCc1c(C(=O)N/N=C/c2ccc(C)o2)nnn1-c1nonc1N | 6.6* | 15 | -11 | -1 | 3 | 5
Cc1ccc(C(=O)NCC(=O)NCC(=O)OCC(=O)c2ccc(F)cc2)cc1 | 52* | 8 | -10 | -4 | 2 | 0
O=C(C=Cc1cccs1)c1ccc(Cl)s1 | 1 | 41* | . | -2 | 1 | .
C[C@@H]1CN(c2ccc(N3CCN(C(=O)OC(C)(C)C)C[C@@H]3C)cc2C#N)C[C@H](C)O1 | 1 | . | . | . | . | .
CCOC(=O)C(/C=C(\C#N)C(=O)OCC)=C(/N)N1CCN(c2c(C)cccc2C)CC1 | 1 | -24 | -12 | -1 | -1 | .
CC1OC(Oc2ccc3ccc(=O)oc3c2-c2c(O)ccc3cc(Oc4ccc5ccc(=O)oc5c4)c(=O)oc23)C(O)C(O)C1O (stereo not drawn) | 4.8* | 8 | -8 | -5 | -1 | 4
CS(=O)(=O)c1ccc2nc(NC(=O)c3ccco3)sc2c1 | 5.7* | -8 | -11 | 0 | -1 | 4.7*
CCN(CC)c1ccc(/C=N/NC(=O)CNC(=O)C2COc3ccccc3O2)c(O)c1 (stereo not drawn) | 5.2* | 0 | -8 | -10 | -2 | 3
Cc1cc2c(c(=O)o1)[C@@]1(C(=O)N(C)c3ccc([N+](=O)[O-])cc31)C1=C(CCCC1=O)O2 | 2 | . | . | . | . | .
Cc1c(NC(=S)N/N=C/c2cccc(O)c2)c(=O)n(-c2ccccc2)n1C | 3 | 1 | 13 | -4 | 3 | .
CN(C)c1ccc(C=NCCC2(c3ccccc3)CCOC(C)(C)C2)cc1 (stereo not drawn) | 3 | 4 | -16 | -11 | -7 | .
CC1(C)CC(N2CCCC2)=CC(=[N+]2CCCCC2)C1 | 5.7* | 5 | -25 | -6 | -7 | 3
COc1cccc(C2=CC(c3cccs3)n3nnnc3N2)c1 (stereo not drawn) | 14* | 4 | -18 | -2 | -82 | -1
CC(=O)OCC(=O)N1CCN(C(=O)C(=O)c2cccc(C(F)(F)F)c2)CC1 | 0 | . | . | . | . | .
SMILES | MsrA inhibitor | SKN-1 inh | pCIP destab | MsrA act | MT1-MMP act inh | MsrA inh confirm
CC1CCCN(c2cccc3c2S(=O)(=O)N([C@H](C)c2ccccc2)C[C@@H](COCc2ccccc2)O3)C1 (stereo partly drawn) | -2 | . | . | . | . | .
CCCCN1CC(COc2ccc(OC)cc2)OCCS1(=O)=O (stereo not drawn) | -1 | . | . | . | . | .
C[C@@H]1CN(C(=O)OC(C)(C)C)CCN1c1ccc(Br)c(C#N)c1 | 0 | . | . | . | . | .
O=C(CN1CCOCC1)Nc1cccc(Br)c1 | -1 | -3 | 5 | -3 | 1 | .
Cc1ccc(NC2=CC(=O)C(=O)c3ccccc32)c(C)c1 | 0 | 5 | . | -2 | 10 | .
COC(=O)CCC[C@H](C)[C@@H](NS(=O)(=O)c1ccc(C)cc1)C(C)(C)C | 0 | . | . | . | . | .
c1ccc2c(c1)CCCN2c1nc2ccccc2n2cnnc12 | 12* | 1 | -11 | -12 | . | 12*
COc1cc(/C=C2\SC(=O)N(c3cccc(Cl)c3)C2=O)cc([N+](=O)[O-])c1O | 1 | 8 | 2 | -2 | 19 | .
CC1CCCN(c2cccc3c2S(=O)(=O)N(Cc2cccc(F)c2)[C@@H](C)[C@H](c2ccccc2)O3)C1 (stereo partly drawn) | 1 | . | . | . | . | .
CN(C)C(=O)COc1ccc2cc(-c3ccccc3)c(=O)oc2c1 | 4.7* | 12 | -3 | -3 | 5 | 3
CCOc1cc(S(=O)(=O)N(CC)CC)c(OCC)cc1-n1cnnn1 | 25* | -3 | -10 | -8 | 3 | 23*
COc1cc(/C=N/NC(=O)c2ccc3c(c2)OCCO3)cc(Cl)c1O | 6.0* | 1 | -1 | -9 | -1 | 5.0*
CC(=O)Nc1ccc(/C=N/Nc2nc3ccccc3[nH]2)cc1 | 8.2* | 10 | -7 | -6 | -4 | 5.9*
CCNc1c(C(=O)O)ccc2c1C(=O)c1ccccc1C2=O | 0 | 14 | 0 | -4 | 16 | .
Cc1ccc(OCCNC(=O)[C@@H](Cc2ccccc2)NC(=O)[C@H]2O[C@@H](n3ccc(=O)[nH]c3=O)[C@H](O)[C@@H]2O)cc1C | 0 | . | . | . | . | .
O=S(=O)(Nc1nc2ccccc2nc1OCC(F)(F)F)c1cccs1 | 4.9* | -2 | -6 | -2 | -1 | 1
S=C1NCCOc2ccccc21 | 2 | . | . | . | . | .
Fc1cccc(Nc2nc3ccccc3n3nnnc23)c1 | 3 | -18 | -6 | -7 | 1 | .
O=C(CSc1ccc(-c2nc3ccccc3[nH]2)cn1)N1CCN(C(=O)c2ccco2)CC1 | 5.1* | 4 | -13 | -5 | 8 | 2
COC(=O)C1=C(C)N(Cc2ccccc2C(F)(F)F)C(=NCc2ccccc2)NC1c1ccc(Cl)cc1 (stereo not drawn) | -1 | . | . | . | . | .
COc1cc(/C=N/Nc2nc3ccccc3[nH]2)cc(OC)c1O | 5.1* | -2 | -5 | -7 | 7 | 4.7*
